The source of these data is ChEMBL document CHEMBL1128190, “Inhibition of E-selectin-, ICAM-1-, and VCAM-1-mediated cell adhesion by benzo[b]thiophene-, benzofuran-, indole-, and naphthalene-2-carboxamides: identification of PD 144795 as an antiinflammatory agent” (J Med Chem, 1995).

As a reminder, the inhibition in vivo is how much of the control response was suppressed. One may read the IC50 as the concentration that gives 50% inhibition. A word on the inhibition: it is the share of the control response that was lost under treatment.

In assay [1] the test system is Rattus norvegicus. Kind of assay: Inhibitory activity against Mycobacterium-induced foot-pad edema(MFE) at 50 mg/kg. Format: functional.
The nature of assay [2]: Inhibitory activity against E-Selectin mediated cell adhesion in Human umbilical endothelial cell culture, by using HUVEC surface expression assay. It counts as functional, cell-based. In outline: (§1)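 Confluent HUVECs were given compound 30 min before TNF-α (140 U/mL final), then incubated 4 h at 37 °C. Cells were formalin-fixed and surface E-selectin detected by cell ELISA (mouse anti-E-selectin 0.5 μg/mL, peroxidase anti-mouse IgG), with absorbance at 414 nm. Unstimulated background was subtracted and results given as % inhibition versus vehicle. IC50 came from linear regression; average of two assays, each in triplicate.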

A short description of assay [3]: Inhibitory activity against intercellular adhesion molecule (ICAM)-1 mediated cell adhesion in Human umbilical endothelial cell culture, by using HUVEC surface expression assay. It counts as functional, cell-based. In outline:
(§2)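 HUVECs were pretreated with compound for 30 min, then stimulated with TNF-α (140 U/mL final) for 4 h at 37 °C. After formalin fixation, surface ICAM-1 was measured by cell ELISA (mouse anti-ICAM-1 0.5 μg/mL, peroxidase anti-mouse IgG), with absorbance at 414 nm. Unstimulated background was subtracted and results given as % inhibition versus vehicle. IC50 came from linear regression; average of two triplicate assays.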

Assay [4] in a line: The compound was tested for cell adhesion by measuring the inhibitory concentration against Human umbilical vein endothelial cell (HUVEC) activation, using Na51CrO4 as radioligand. It counts as functional, cell-based.
The nature of assay [5]: Tested for cell adhesion by measuring the inhibitory concentration against Human umbilical vein endothelial cell (HUVEC) activation, using Na51CrO4 as radioligand at 100 uM. It counts as functional. The essentials: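 Confluent second-passage HUVEC monolayers were stimulated with TNF-α (200 U/mL) for 4 h with or without compound at 100 μM, then washed. Fresh human neutrophils labelled with Na⁵¹CrO₄ (5 × 10⁵) were added for 30 min at 37 °C. Non-adherent cells were aspirated and adherent cells lysed in NH₄OH; lysates were γ-counted. Results are % inhibition of TNF-stimulated adherence, triplicate. IC50 came from linear regression at 33.3–1.0 μM.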

A short description of assay [6]: The compound was tested for cell adhesion by measuring the inhibitory concentration against Human umbilical vein endothelial cell (HUVEC) activation, using calcein-AM as radioligand. Format: functional, cell-based.
The nature of assay [7]: The compound was tested for cell adhesion by measuring the inhibitory concentration against Human umbilical vein endothelial cell (HUVEC) activation using neutrophils labelled with calcein-AM at 100 uM. Format: functional.
Assay [8] can be described thus: Inhibitory activity against intercellular adhesion molecule (ICAM)-1 mediated cell adhesion in Human umbilical endothelial cell culture, by using HUVEC surface expression assay at 50 uM. It counts as functional. The essentials: as §2
Assay [9] relates to Rattus norvegicus. Kind of assay: Inhibitory activity against Mycobacterium-induced foot-pad edema(MFE)at 50 mg/kg. It counts as functional.
A short description of assay [10]: Inhibitory activity against E-Selectin mediated cell adhesion in Human umbilical endothelial cell culture, by using HUVEC surface expression assay at 50 uM. Format: functional. In outline:
as §1

Assay [11] in a line: The compound was tested for cell adhesion by measuring the inhibitory concentration against Human umbilical vein endothelial cell (HUVEC) activation, using Na51CrO4 as radioligand at 50 uM. It counts as functional.

Turning to `COc1ccc2c(c1)c(OC(C)C)c(C(N)=O)[s+]2[O-]` (stereo unspecified) [listing 1 of 2 here], testing at 50 mg/kg in assay [1] gave an inhibition in vivo of 83%. Besides, the IC50 in [2] worked out at 9.6 µM; in [3] it was 5.7 µM; in assay [4], 4 µM.
`COc1ccc2sc(C(N)=O)c(OC(C)(C)C)c2c1`: in assay [5], the inhibition at 100 µM turned out to be 97%.
For the compound `CC(C)Sc1c(C(N)=O)sc2ccc(O)cc12`, the IC50 in [6] was 3.6 µM.
Take `COc1ccc2sc(C(=O)NC(C)C)c(OC(C)C)c2c1`: the inhibition at 100 µM in assay [7] is 26%.
As for `COc1ccc2c(c1)c(OC(C)C)c(C(N)=O)[s+]2[O-]` (stereo unspecified) [listing 2 of 2 here], the inhibition at 50 µM in [8] worked out at 24%; in [10], 25%; in assay [11], 20%. The same compound gave an inhibition in vivo at 50 mg/kg in [9] of 5%.
